From ChEMBL document CHEMBL1687796, “Synthesis and spectrum of the neoglycoside ACHN-490” (2010)
In brackets after ≈: the same amount, converted by molar mass.

Assays:
[1] = Antibacterial activity against indole positive Proteae by broth microdilution method; assay type: functional
Procedure, shortened: (§1)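 MICs were determined by CLSI broth microdilution against clinical isolate panels that included aminoglycoside-resistant isolates. […] MIC90 was derived per group and not calculated when n was <10. Imipenem, ceftobiprole, ciprofloxacin and tigecycline MICs were also determined for the resistant isolates.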

Klebsiella oxytoca [2] = assay: Antibacterial activity against aminoglycoside-resistant Klebsiella oxytoca expressing AAC(6')-1 by broth microdilution method; assay type: functional
Procedure, shortened: (§2)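 Clinical aminoglycoside-resistant isolates were each carrying a single aminoglycoside-modifying enzyme. […] MICs were determined by CLSI broth microdilution.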

Pluralibacter gergoviae = assay: Antibacterial activity against aminoglycoside-resistant Enterobacter gergoviae expressing ANT(2'')-I by broth microdilution method
Escherichia coli [3] = assay: Antibacterial activity against Escherichia coli by broth microdilution method; assay type: functional; procedure, shortened: as §1
Citrobacter freundii [4] = assay: Antibacterial activity against aminoglycoside-resistant Citrobacter freundii expressing AAC(3)-2 by broth microdilution method; assay type: functional; procedure, shortened: as §2
Enterobacter sp. = assay: Antibacterial activity against Enterobacter spp. by broth microdilution method; assay type: functional; procedure, shortened: as §1
Escherichia coli [5] = assay: Antibacterial activity against aminoglycoside-resistant Escherichia coli expressing ANT(2'')-I by broth microdilution method
Klebsiella sp. = assay: Antibacterial activity against Klebsiella spp. by broth microdilution method; assay type: functional; procedure, shortened: as §1
Serratia marcescens [6] = assay: Antibacterial activity against aminoglycoside-resistant Serratia marcescens expressing AAC(6')-1 by broth microdilution method; assay type: functional; procedure, shortened: as §2
Staphylococcus aureus [7] = assay: Antibacterial activity against aminoglycoside-resistant Staphylococcus aureus expressing APH(2'') + AAC(6') by broth microdilution method; assay type: functional
Procedure, shortened: (§3)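 MICs were measured by broth microdilution following CLSI guidance. The strains formed a 25-strain screening panel with diverse aminoglycoside resistance mechanisms. The panel included Gram-negative and S. aureus strains carrying key aminoglycoside-modifying enzymes, strains with altered permeability or efflux, and an armA ribosomal methyltransferase strain.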

Pseudomonas aeruginosa [8] = assay: Antibacterial activity against aminoglycoside-resistant Pseudomonas aeruginosa expressing AAC(6')-2 by broth microdilution method; assay type: functional; procedure, shortened: as §2
[9] = system: Staphylococcus epidermidis; assay: Antibacterial activity against aminoglycoside-resistant Staphylococcus epidermidis expressing APH(2'') + AAC(6')-1 by broth microdilution method; assay type: functional; procedure, shortened: as §2
[10] = system: Acinetobacter calcoaceticus; assay: Antibacterial activity against aminoglycoside-resistant Acinetobacter calcoaceticus expressing AAC(6')-1 by broth microdilution method; assay type: functional; procedure, shortened: as §2
Escherichia coli [11] = assay: Antibacterial activity against aminoglycoside-resistant Escherichia coli expressing ANT(2'')-1 by broth microdilution method; assay type: functional; procedure, shortened: as §2
Pseudomonas aeruginosa [12] = assay: Antibacterial activity against Pseudomonas aeruginosa ATCC 27853 by broth microdilution method; assay type: functional
Serratia liquefaciens = assay: Antibacterial activity against aminoglycoside-resistant Serratia liquefaciens expressing AAC(3)-2 by broth microdilution method; assay type: functional; procedure, shortened: as §2
Staphylococcus aureus [13] = assay: Antibacterial activity against aminoglycoside-resistant Staphylococcus aureus expressing ANT(4',4'')-2 by broth microdilution method; assay type: functional; procedure, shortened: as §2
Citrobacter freundii [14] = assay: Antibacterial activity against aminoglycoside-resistant Citrobacter freundii expressing AAC(6')-1 by broth microdilution method; assay type: functional; procedure, shortened: as §2
Enterobacter cloacae [15] = assay: Antibacterial activity against aminoglycoside-resistant Enterobacter cloacae expressing AAC(3)-2 by broth microdilution method; assay type: functional; procedure, shortened: as §2
Acinetobacter baumannii [16] = assay: Antibacterial activity against aminoglycoside-susceptible Acinetobacter baumannii by broth microdilution method; assay type: functional
Pseudomonas aeruginosa [17] = assay: Antibacterial activity against Pseudomonas aeruginosa expressing mexXY operon by broth microdilution method; assay type: functional; procedure, shortened: as §3
Klebsiella aerogenes [18] = assay: Antibacterial activity against aminoglycoside-resistant Enterobacter aerogenes expressing AAC(3)-2 by broth microdilution method; assay type: functional; procedure, shortened: as §2
Staphylococcus aureus [19] = assay: microbe, parasite or virus in culture
Klebsiella aerogenes [20] = assay: Antibacterial activity against aminoglycoside-resistant Enterobacter aerogenes expressing AAC(6')-1 by broth microdilution method; assay type: functional; procedure, shortened: as §2
Staphylococcus aureus [21] = assay: microbe, parasite or virus in culture; remark: listed apart in the source
Enterobacter cloacae [22] = assay: Antibacterial activity against aminoglycoside-resistant Enterobacter cloacae expressing ANT(2'')-I by broth microdilution method
Pseudomonas aeruginosa [23] = assay: Antibacterial activity against efflux pump deficient Pseudomonas aeruginosa by broth microdilution method; assay type: functional
Pseudomonas aeruginosa [24] = assay: Antibacterial activity against wild type Pseudomonas aeruginosa expressing efflux pump by broth microdilution method; assay type: functional
Procedure, shortened: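 MIC was determined by CLSI broth microdilution, read in μg/ml. The strain came from a 25-strain screening panel with diverse aminoglycoside resistance mechanisms. The panel included strains with changes in permeability or efflux, key aminoglycoside-modifying enzymes and an armA methyltransferase strain.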

Enterobacter cloacae [25] = assay: Antibacterial activity against aminoglycoside-resistant Enterobacter cloacae expressing AAC(6')-1 by broth microdilution method; assay type: functional; procedure, shortened: as §2
Klebsiella pneumoniae [26] = assay: Antibacterial activity against aminoglycoside-resistant Klebsiella pneumoniae expressing AAC(3)-2 by broth microdilution method; assay type: functional; procedure, shortened: as §2
Staphylococcus sp. = assay: Antibacterial activity against Staphylococcus spp. by broth microdilution method; assay type: functional; procedure, shortened: as §1
Citrobacter = assay: Antibacterial activity against Citrobacter spp. by broth microdilution method; assay type: functional; procedure, shortened: as §1
Pseudomonas aeruginosa [27] = assay: Antibacterial activity against Pseudomonas aeruginosa by broth microdilution method; assay type: functional; procedure, shortened: as §1
Serratia marcescens [28] = assay: Antibacterial activity against aminoglycoside-resistant Serratia marcescens expressing ANT(2'')-I by broth microdilution method
Escherichia coli [29] = assay: Antibacterial activity against aminoglycoside-resistant Escherichia coli expressing AAC(3)-2 by broth microdilution method; assay type: functional; procedure, shortened: as §2
Klebsiella pneumoniae [30] = assay: Antibacterial activity against aminoglycoside-resistant Klebsiella pneumoniae expressing AAC(3)-4 by broth microdilution method; assay type: functional; procedure, shortened: as §2
Pseudomonas aeruginosa [31] = assay: Antibacterial activity against Pseudomonas aeruginosa expressing ANT(4')-2 by broth microdilution method; assay type: functional; procedure, shortened: as §3
Escherichia coli [32] = assay: Antibacterial activity against aminoglycoside-resistant Escherichia coli expressing armA methylase by broth microdilution method; assay type: functional; procedure, shortened: as §3
Acinetobacter baumannii [33] = assay: Antibacterial activity against Acinetobacter baumannii ATCC 19606 by broth microdilution method; assay type: functional; conditions: ATCC 19606 = CIP 70.34 = JCM 6841; procedure, shortened: as §3
Klebsiella pneumoniae [34] = assay: Antibacterial activity against Klebsiella pneumoniae ATCC 10031 by broth microdilution method; assay type: functional; procedure, shortened: as §3
Acinetobacter = assay: Antibacterial activity against aminoglycoside-resistant Acinetobacter spp. expressing APH(3')-6 by broth microdilution method; assay type: functional; procedure, shortened: as §2
Serratia sp. = assay: Antibacterial activity against Serratia spp. by broth microdilution method; assay type: functional; conditions: Serratia sp. (in: enterobacteria); procedure, shortened: as §1
Escherichia coli [35] = assay: Antibacterial activity against Escherichia coli ATCC 25922 by broth microdilution method; assay type: functional; procedure, shortened: as §3
Klebsiella oxytoca [36] = assay: Antibacterial activity against aminoglycoside-resistant Klebsiella oxytoca expressing AAC(3)-2 by broth microdilution method; assay type: functional; procedure, shortened: as §2
Acinetobacter baumannii [37] = assay: Antibacterial activity against aminoglycoside-resistant Acinetobacter baumannii expressing […] by broth microdilution method; assay type: functional; procedure, shortened: as §2
Acinetobacter baumannii [38] = assay: Antibacterial activity against aminoglycoside-resistant Acinetobacter baumannii expressing ANT(2'')-1 by broth microdilution method; assay type: functional; procedure, shortened: as §2
Escherichia coli [39] = assay: Antibacterial activity against aminoglycoside-resistant Escherichia coli expressing AAC(3)-4 by broth microdilution method; assay type: functional; procedure, shortened: as §2

Work on `CN[C@@H]1[C@@H](O)[C@@H](O[C@@H]2[C@@H](O)[C@H](O[C@H]3OC(CNCCO)=CC[C@H]3N)[C@@H](N)C[C@H]2NC(=O)[C@@H](O)CCN)OC[C@]1(C)O` [PLAZOMICIN] yielded an MIC50 [1] of 8 µg/mL (≈ 13.5 µM), an MIC (Klebsiella oxytoca [2]) of 1 µg/mL (≈ 1.69 µM) and an MIC (Pluralibacter gergoviae) of 1 µg/mL (≈ 1.69 µM). For the same molecule, the MIC50 (Escherichia coli [3]) was 1 µg/mL (≈ 1.69 µM), the MIC90 (Escherichia coli [3]) was 2 µg/mL (≈ 3.37 µM) and the MIC (Citrobacter freundii [4]) was 1 µg/mL (≈ 1.69 µM). For the same molecule, the MIC50 (Enterobacter sp.) was 0.5 µg/mL (≈ 0.844 µM), the MIC90 (Enterobacter sp.) was 1 µg/mL (≈ 1.69 µM) and the MIC (Escherichia coli [5]) was 1 µg/mL (≈ 1.69 µM). The MIC50 (Klebsiella sp.) was 0.5 µg/mL (≈ 0.844 µM), the MIC90 (Klebsiella sp.) was 1 µg/mL (≈ 1.69 µM) and the MIC (Serratia marcescens [6]) was 1 µg/mL (≈ 1.69 µM). It also gave an MIC (Staphylococcus aureus [7]) of 4 µg/mL, an MIC (Pseudomonas aeruginosa [8]) of 6 µg/mL (≈ 10.1 µM) and an MIC [9] of 1 µg/mL. The MIC [10] was 2 µg/mL (≈ 3.37 µM), the MIC (Escherichia coli [11]) was 1 µg/mL (≈ 1.69 µM) and the MIC (Pseudomonas aeruginosa [12]) was 2 µg/mL (≈ 3.37 µM). The MIC (Serratia liquefaciens) was 1 µg/mL (≈ 1.69 µM), the MIC (Staphylococcus aureus [13]) was 1 µg/mL (≈ 1.69 µM) and the MIC (Citrobacter freundii [14]) was 1 µg/mL (≈ 1.69 µM). It also gave an MIC (Enterobacter cloacae [15]) of 1 µg/mL (≈ 1.69 µM), an MIC (Acinetobacter baumannii [16]) of 4 µg/mL (≈ 6.75 µM) and an MIC (Pseudomonas aeruginosa [17]) of 8 µg/mL (≈ 13.5 µM). For the same molecule, the MIC (Klebsiella aerogenes [18]) was 1 µg/mL (≈ 1.69 µM), the MIC (Staphylococcus aureus [19]) was 1 µg/mL (≈ 1.69 µM) and the MIC (Klebsiella aerogenes [20]) was 1 µg/mL (≈ 1.69 µM). For the same molecule, the MIC (Staphylococcus aureus [21]) was 0.5 µg/mL (≈ 0.844 µM), the MIC (Enterobacter cloacae [22]) was 1 µg/mL (≈ 1.69 µM) and the MIC (Pseudomonas aeruginosa [23]) was 0.125 µg/mL (≈ 0.211 µM). For the same molecule, the MIC (Pseudomonas aeruginosa [24]) was 4 µg/mL (≈ 6.75 µM), the MIC (Enterobacter cloacae [25]) was 1 µg/mL (≈ 1.69 µM) and the MIC (Klebsiella pneumoniae [26]) was 1 µg/mL (≈ 1.69 µM). For the same molecule, the MIC50 (Staphylococcus sp.) was 1 µg/mL (≈ 1.69 µM), the MIC90 (Staphylococcus sp.) was 2 µg/mL (≈ 3.37 µM) and the MIC50 (Citrobacter) was 0.5 µg/mL (≈ 0.844 µM). For the same molecule, the MIC50 (Pseudomonas aeruginosa [27]) was 8 µg/mL (≈ 13.5 µM), the MIC90 (Pseudomonas aeruginosa [27]) was 64 µg/mL (≈ 108 µM) and the MIC (Serratia marcescens [28]) was 1 µg/mL (≈ 1.69 µM). The MIC (Escherichia coli [29]) was 1 µg/mL (≈ 1.69 µM), the MIC (Klebsiella pneumoniae [30]) was 1 µg/mL (≈ 1.69 µM) and the MIC (Pseudomonas aeruginosa [31]) was 4 µg/mL (≈ 6.75 µM). The MIC (Escherichia coli [32]) was > 64 µg/mL, the MIC (Acinetobacter baumannii [33]) was 8 µg/mL (≈ 13.5 µM) and the MIC (Klebsiella pneumoniae [34]) was 0.25 µg/mL (≈ 0.422 µM). It also gave an MIC (Acinetobacter) of 1 µg/mL (≈ 1.69 µM), an MIC50 (Serratia sp.) of 1 µg/mL (≈ 1.69 µM) and an MIC (Escherichia coli [35]) of 1 µg/mL (≈ 1.69 µM). It also gave an MIC (Klebsiella oxytoca [36]) of 1 µg/mL (≈ 1.69 µM), an MIC (Acinetobacter baumannii [37]) of 4 µg/mL (≈ 6.75 µM) and an MIC (Acinetobacter baumannii [38]) of 2 µg/mL (≈ 3.37 µM). The MIC (Escherichia coli [39]) was 1 µg/mL (≈ 1.69 µM).
